In ChEMBL document CHEMBL1759916, “Bicyclo[2.2.2]octyltriazole inhibitors of 11β-hydoxysteroid dehydrogenase type 1. Pharmacological agents for the treatment of metabolic syndrome” (Bioorg Med Chem Lett, 2011):

Assays:
[1] = biological target: T1, 11-beta-hydroxysteroid dehydrogenase type 2 (Mus musculus, UniProt P51661); assay: Inhibition of mouse 11beta-HSD2 expressed in CHO-K1 cells assessed as conversion of [3H]-cortisol to [3H]-cortisone by scintillation proximity assay; assay type: cell-based
T1 sequence (P51661 whole entry): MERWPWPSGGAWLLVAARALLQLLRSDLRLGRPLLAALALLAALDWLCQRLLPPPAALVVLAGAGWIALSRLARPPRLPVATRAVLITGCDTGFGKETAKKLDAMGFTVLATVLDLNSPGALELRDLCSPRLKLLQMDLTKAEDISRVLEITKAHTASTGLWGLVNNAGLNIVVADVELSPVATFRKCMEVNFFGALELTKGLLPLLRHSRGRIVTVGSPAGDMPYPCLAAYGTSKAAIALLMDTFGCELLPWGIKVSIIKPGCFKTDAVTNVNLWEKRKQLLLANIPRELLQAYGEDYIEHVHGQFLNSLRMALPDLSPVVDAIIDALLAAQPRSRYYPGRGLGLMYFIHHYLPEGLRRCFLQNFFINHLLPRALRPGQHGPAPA
In short: (§1)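 Scintillation proximity assay (SPA). IC50 values are the average of two determinations.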

[2] = biological target: 11-beta-hydroxysteroid dehydrogenase 1 (Mus musculus, UniProt P50172); assay: Inhibition of mouse 11beta-HSD1 expressed in CHO-K1 cells assessed as conversion of [3H]-cortisone to [3H]-cortisol by scintillation proximity assay; assay type: cell-based
[3] = biological target: 11-beta-hydroxysteroid dehydrogenase 1 (Homo sapiens, UniProt P28845); assay: Inhibition of human 11beta-HSD1 expressed in CHO-K1 cells assessed as conversion of [3H]-cortisone to [3H]-cortisol by scintillation proximity assay; assay type: cell-based; in short: as §1
[4] = biological target: T2, 11-beta-hydroxysteroid dehydrogenase type 2 (Homo sapiens, UniProt P80365); assay: Inhibition of human 11beta-HSD2 expressed in CHO-K1 cells assessed as conversion of [3H]-cortisol to [3H]-cortisone by scintillation proximity assay; assay type: cell-based
T2 sequence (P80365 whole entry): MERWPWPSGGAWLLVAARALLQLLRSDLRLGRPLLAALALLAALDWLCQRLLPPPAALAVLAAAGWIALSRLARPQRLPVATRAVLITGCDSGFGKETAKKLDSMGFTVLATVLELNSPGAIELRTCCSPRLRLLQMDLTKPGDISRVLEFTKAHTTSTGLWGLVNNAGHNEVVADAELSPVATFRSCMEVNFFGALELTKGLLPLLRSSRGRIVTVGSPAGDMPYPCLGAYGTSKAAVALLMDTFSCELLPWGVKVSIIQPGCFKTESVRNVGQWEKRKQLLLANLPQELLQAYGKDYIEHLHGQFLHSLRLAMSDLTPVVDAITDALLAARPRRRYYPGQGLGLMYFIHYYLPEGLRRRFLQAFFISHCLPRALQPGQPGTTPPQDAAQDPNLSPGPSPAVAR

Mus musculus [5] = assay: Inhibition of 11beta-HSD1 in ICR mouse assessed as inhibition of conversion of [3H]-cortisone to [3H]-cortisol at 10 mg/kg, po administered 4 hrs before [3H]-cortisone challenge; assay type: functional
In short: (§2)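 Mouse pharmacodynamic model. Compound given 10 mg/kg PO, then 3H-cortisone by tail vein injection 1, 4 or 16 h after dosing. […] Plasma compound levels were measured after the PD studies.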

[6] = Clearance in C57 mouse at 2 mg/kg, iv; assay type: ADME, organism-based; design: dose 2 mg/kg, route intravenous; conditions: in vivo
In short: (§3)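 Mouse PK from 2 mg/kg IV and 10 mg/kg oral dosing. The PO AUC is reported normalized to dose.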

[7] = Bioavailability in C57 mouse at 2 mg/kg, iv and 10 mg/kg, po; assay type: ADME, organism-based; conditions: in vivo; in short: as §3
Mus musculus [8] = assay: Inhibition of 11beta-HSD1 in ICR mouse assessed as inhibition of conversion of [3H]-cortisone to [3H]-cortisol at 10 mg/kg, po administered 16 hrs before [3H]-cortisone challenge; assay type: functional; in short: as §2

Chain of 11-beta-hydroxysteroid dehydrogenase 1 (Mus musculus, UniProt P50172) (P50172 whole entry): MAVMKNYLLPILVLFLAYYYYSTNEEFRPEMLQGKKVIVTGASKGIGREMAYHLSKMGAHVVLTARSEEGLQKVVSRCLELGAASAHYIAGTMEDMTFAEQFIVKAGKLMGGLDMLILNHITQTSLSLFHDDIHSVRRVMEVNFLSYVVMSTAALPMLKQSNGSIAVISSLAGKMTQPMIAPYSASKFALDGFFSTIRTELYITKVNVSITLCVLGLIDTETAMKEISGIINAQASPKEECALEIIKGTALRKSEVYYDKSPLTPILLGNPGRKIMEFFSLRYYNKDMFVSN
Chain of 11-beta-hydroxysteroid dehydrogenase 1 (Homo sapiens, UniProt P28845) (P28845 whole entry): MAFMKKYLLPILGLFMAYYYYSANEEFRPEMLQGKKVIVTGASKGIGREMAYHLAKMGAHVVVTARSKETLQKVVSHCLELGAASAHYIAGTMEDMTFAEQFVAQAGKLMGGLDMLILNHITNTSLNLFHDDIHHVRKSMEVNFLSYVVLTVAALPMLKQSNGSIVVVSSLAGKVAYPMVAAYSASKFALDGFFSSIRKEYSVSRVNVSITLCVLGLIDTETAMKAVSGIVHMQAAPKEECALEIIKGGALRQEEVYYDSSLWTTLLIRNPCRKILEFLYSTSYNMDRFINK

Structure (SMILES) | IC50 [1] | IC50 [2] | IC50 [3] | IC50 [4] | clearance [6] | bioavailability [7] | inhibition in vivo at 10 mg/kg (Mus musculus [5]) | inhibition in vivo at 10 mg/kg (Mus musculus [8])
CCCCCC12CCC(c3nnc(-c4ccccc4C(F)(F)F)n3C)(CC1)CC2 | > 4000 nM | – | 1.8 nM | 1300 nM | 273 mL/min/kg | 20% | 98% | –
CCS(=O)(=O)CCCCC12CCC(c3nnc(-c4ccccc4C(F)(F)F)n3C)(CC1)CC2 | > 4000 nM | 1.8 nM | 1.6 nM | > 4000 nM | – | – | 90% | 58%
CCS(=O)(=O)NCC12CCC(c3nnc(-c4ccccc4C(F)(F)F)n3C)(CC1)CC2 | > 4000 nM | 2.9 nM | 20 nM | > 4000 nM | – | – | 95% | 50%
CCOCC12CCC(c3nnc(-c4ccccc4C(F)(F)F)n3C)(CC1)CC2 | > 4000 nM | 2 nM | 4 nM | > 4000 nM | – | – | 44% | 3%
COCCCCC12CCC(c3nnc(-c4ccccc4C(F)(F)F)n3C)(CC1)CC2 | > 4000 nM | 2 nM | 2 nM | 4000 nM | – | – | 76% | 1%
Cn1c(-c2ccccc2C(F)(F)F)nnc1C12CCC(CCCC(C)(F)F)(CC1)CC2 | > 4000 nM | < 1 nM | < 1 nM | > 4000 nM | 14 mL/min/kg | 36% | 99% | 94%
CC(C)S(=O)(=O)CCC12CCC(c3nnc(-c4ccccc4C(F)(F)F)n3C)(CC1)CC2 | > 4000 nM | 3.6 nM | 4.1 nM | > 4000 nM | – | – | 88% | 59%
Cn1c(-c2ccccc2C(F)(F)F)nnc1C12CCC(CCS(=O)(=O)c3ccc(F)cc3)(CC1)CC2 | > 4000 nM | 1.8 nM | 5.5 nM | > 4000 nM | – | – | 63% | 2%
Cn1c(-c2ccccc2C(F)(F)F)nnc1C12CCC(CNS(C)(=O)=O)(CC1)CC2 | > 4000 nM | 4 nM | 30 nM | > 4000 nM | – | – | 73% | 27%
CCS(=O)(=O)CC12CCC(c3nnc(-c4ccccc4C(F)(F)F)n3C)(CC1)CC2 | – | 4 nM | – | – | – | – | 94% | 80%
Cn1c(-c2ccccc2C(F)(F)F)nnc1C12CCC(CCS(=O)(=O)C(C)(C)C)(CC1)CC2 | > 4000 nM | 6.3 nM | 5.4 nM | > 4000 nM | – | – | 65% | 10%
CC(F)CCCC12CCC(c3nnc(-c4ccccc4C(F)(F)F)n3C)(CC1)CC2 (stereo not drawn) | > 4000 nM | < 1 nM | < 1 nM | 1300 nM | – | – | 96% | 51%
Cn1c(-c2ccccc2C(F)(F)F)nnc1C12CCC(COc3ccc(S(C)(=O)=O)cc3)(CC1)CC2 | > 4000 nM | 2 nM | 1 nM | > 4000 nM | – | – | 79% | 28%
CCSCCC12CCC(c3nnc(-c4ccccc4C(F)(F)F)n3C)(CC1)CC2 | > 4000 nM | 3.9 nM | 3.3 nM | > 4000 nM | – | – | 79% | 72%
CCCS(=O)(=O)NCC12CCC(c3nnc(-c4ccccc4C(F)(F)F)n3C)(CC1)CC2 | > 4000 nM | 1 nM | 8.1 nM | > 4000 nM | – | – | 93% | 7%
Cn1c(-c2ccccc2C(F)(F)F)nnc1C12CCC(CCS(=O)(=O)CC(F)(F)F)(CC1)CC2 | > 4000 nM | 1.5 nM | 3.7 nM | 1600 nM | – | – | 74% | 67%
CC(O)CCCC12CCC(c3nnc(-c4ccccc4C(F)(F)F)n3C)(CC1)CC2 (stereo not drawn) | > 4000 nM | 1.7 nM | < 1 nM | > 1000 nM | 88 mL/min/kg | 21% | 97% | –
Cn1c(-c2ccccc2C(F)(F)F)nnc1C12CCC(CCS(=O)(=O)c3ccccc3)(CC1)CC2 | > 4000 nM | 1.6 nM | 4.4 nM | > 4000 nM | – | – | 69% | 6%
CC[S+]([O-])CCC12CCC(c3nnc(-c4ccccc4C(F)(F)F)n3C)(CC1)CC2 (stereo not drawn) | > 4000 nM | 10 nM | 4.1 nM | > 4000 nM | – | – | 90% | 72%
Cn1c(-c2ccccc2C(F)(F)F)nnc1C12CCC(CCS(=O)(=O)C(F)(F)F)(CC1)CC2 | > 4000 nM | 2.2 nM | 6.1 nM | > 4000 nM | – | – | 81% | 78%
Cn1c(-c2ccccc2C(F)(F)F)nnc1C12CCC(CCS(C)(=O)=O)(CC1)CC2 | > 4000 nM | 4.1 nM | 11 nM | > 4000 nM | – | – | 96% | 63%

More lines, main results first:

IC50 [1] | IC50 [2] | IC50 [3] | IC50 [4] | clearance [6] | bioavailability [7] | Structure (SMILES) | inhibition in vivo at 10 mg/kg (Mus musculus [5]) | inhibition in vivo at 10 mg/kg (Mus musculus [8])
> 4000 nM | 1100 nM | 900 nM | > 4000 nM | – | – | CCS(=O)(=O)CCC12CCC(c3nnc(-c4cccc(Cl)c4)n3C)(CC1)CC2 | – | –
> 4000 nM | 6.7 nM | 5.1 nM | > 4000 nM | – | – | CCCS(=O)(=O)CCC12CCC(c3nnc(-c4ccccc4C(F)(F)F)n3C)(CC1)CC2 | 89% | 47%
> 4000 nM | – | 10 nM | > 4000 nM | – | – | CCS(=O)(=O)CCC12CCC(c3nnc(-c4ccccc4Br)n3C)(CC1)CC2 | 86% | 65%
> 4000 nM | – | – | > 4000 nM | – | – | CCS(=O)(=O)CCC12CCC(c3nnc(-c4ccccc4C)n3C)(CC1)CC2 | 86% | 30%
> 4000 nM | – | – | > 4000 nM | – | – | CCS(=O)(=O)CCC12CCC(c3nnc(-c4ccccc4F)n3C)(CC1)CC2 | – | –
> 4000 nM | 2.4 nM | 3.2 nM | > 4000 nM | – | – | CCS(=O)(=O)CCCC12CCC(c3nnc(-c4ccccc4C(F)(F)F)n3C)(CC1)CC2 [MK-0736] | 92% | 63%
> 4000 nM | – | 7.5 nM | > 4000 nM | – | – | CCS(=O)(=O)CCC12CCC(c3nnc(-c4ccccc4Cl)n3C)(CC1)CC2 | 87% | 74%
> 4000 nM | > 4000 nM | 2800 nM | > 4000 nM | – | – | CCS(=O)(=O)CCC12CCC(c3nnc(-c4ccc(Cl)cc4)n3C)(CC1)CC2 | – | –
> 4000 nM | 3 nM | 2.8 nM | > 4000 nM | – | – | CCS(=O)(=O)CCC12CCC(c3nnc(-c4ccc(O)cc4Cl)n3C)(CC1)CC2 | 26% | 14%
